From ChEMBL document CHEMBL3232947, “Inhibitory effect of turmeric curcuminoids on FLT3 expression and cell cycle arrest in the FLT3-overexpressing EoL-1 leukemic cell line” (J Nat Prod, 2014) come the findings set out here.

Assay [1] deals with EOL1. Description: Reduction in Flt3 protein level in human EOL-1 cells at 15 uM after 24 hrs by Western blot analysis. The assay is classed as functional. The note with it: EOL1, 24 h. In outline: (§1)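 Treated EoL-1 lysed in RIPA buffer, protein by Folin-Lowry, resolved on 12% SDS-PAGE; probed with rabbit polyclonal anti-FLT3 or anti-STAT5A (1:500) and anti-GAPDH (1:1000), HRP anti-rabbit secondary, chemiluminescence. Band intensities normalized to GAPDH and compared with vehicle control; mean ± SEM, three independent experiments.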
On the technique in general: Immunoblotting shows a protein as a band on a membrane.

The nature of assay [2]: Cytotoxicity against human EOL-1 cells after 48 hrs by MTT assay. It is filed as functional, cell-based. The conditions noted are these: EOL1, 48 h. In outline: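 Cells seeded at 5.0 × 10^4/well, preincubated 24 h at 37 °C, then exposed to 1.56–50 μM for 48 h (0.1% DMSO vehicle); MTT 4 h at 37 °C, formazan dissolved in DMSO, A578 (ref 630 nm). IC50 = lowest concentration giving 50% growth reduction vs vehicle; mean ± SEM, three independent experiments in triplicate.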
(In general: Tetrazolium dyes change colour on reduction, which living cells bring about.)

Assay [3] deals with EOL1. Description: Reduction in Flt3 protein level in human EOL-1 cells at 15 uM after 48 hrs by Western blot analysis. It is filed as functional. The conditions noted are these: EOL1, 48 h. In outline:
as §1

For assay [4], the system named is EOL1. Description: Reduction in Flt3 protein level in human EOL-1 cells at 10 uM after 12 hrs by Western blot analysis. The conditions noted are these: EOL1, 12 h. The assay is classed as functional. In outline: as §1
Assay [5] relates to EOL1. Description: Reduction in Flt3 protein level in human EOL-1 cells at 10 uM after 24 hrs by Western blot analysis. It is filed as functional. The conditions noted are these: EOL1, 24 h. In outline:
as §1

In assay [6] the test system is EOL1. The assay can be described thus: Reduction in Flt3 protein level in human EOL-1 cells at 10 uM after 48 hrs by Western blot analysis. The conditions noted are these: EOL1, 48 h. It is filed as functional. In outline: as §1
Assay [7] deals with EOL1. The assay can be described thus: Reduction in STAT5A protein level in human EOL-1 cells at 4 uM after 12 hrs by Western blot analysis. The assay is classed as functional. The conditions noted are these: EOL1, 12 h. In outline: as §1
Assay [8] in a line: Cell cycle arrest in human EOL-1 cells assessed as accumulation at G0/G1 phase at 3 uM after 12 hrs by flow cytometry (reference value: 54 %). The assay is classed as functional, cell-based. The note with it: EOL1. On the technique in general: A flow cytometer gives signals particle by particle.
Assay [9] concerns EOL1. The assay can be described thus: Reduction in Flt3 protein level in human EOL-1 cells at 5 uM after 12 hrs by Western blot analysis. It is filed as functional. The conditions noted are these: EOL1, 12 h. In outline: as §1
Assay [10] deals with EOL1. The assay can be described thus: Reduction in Flt3 protein level in human EOL-1 cells after 12 hrs by Western blot analysis. It is filed as functional, cell-based. In outline: as §1
The nature of assay [11]: Antiproliferative activity against human EOL-1 cells at 4 uM after 12 hrs by trypan blue exclusion assay. The assay is classed as functional, EOL1. In outline: (§2)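 EoL-1 cells (RPMI-1640, 10% fetal calf serum, L-glutamine, penicillin/streptomycin) exposed 12 h; viable counts by trypan blue exclusion over time; growth rate (cells/h) taken as slope of cell number vs incubation time, compared with vehicle-control growth rate.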

Assay [12] deals with EOL1. Description: Reduction in STAT5A protein level in human EOL-1 cells at 5 uM after 12 hrs by Western blot analysis. The assay is classed as functional. The conditions noted are these: EOL1, 12 h. In outline: as §1
Assay [13] concerns EOL1. The assay can be described thus: Reduction in STAT5A protein level in human EOL-1 cells at 3 uM after 12 hrs by Western blot analysis. The assay is classed as functional. The note with it: EOL1, 12 h. In outline:
as §1

A short description of assay [14]: Cell cycle arrest in human EOL-1 cells assessed as accumulation at G0/G1 phase at 4 uM after 48 hrs by flow cytometry (reference value: 54 %). The assay is classed as functional, cell-based. The conditions noted are these: EOL1.
The nature of assay [15]: Antiproliferative activity against human EOL-1 cells at 3 uM after 12 hrs by trypan blue exclusion assay. It is filed as functional, EOL1. In outline: as §2
Assay [16] can be described thus: Antiproliferative activity against human EOL-1 cells at 5 uM after 12 hrs by trypan blue exclusion assay. It is filed as functional, EOL1. In outline:
as §2

Assay [17] concerns EOL1. The assay can be described thus: Reduction in Flt3 protein level in human EOL-1 cells at 4 uM after 12 hrs by Western blot analysis. The assay is classed as functional. The conditions noted are these: EOL1, 12 h. In outline: as §1
Assay [18] is described as follows: Cell cycle arrest in human EOL-1 cells assessed as accumulation at G0/G1 phase at 5 uM after 12 hrs by flow cytometry (reference value: 54 %). The assay is classed as functional, cell-based. The note with it: EOL1.
For assay [19], the system named is EOL1. Description: Reduction in Flt3 protein level in human EOL-1 cells at 4 uM after 48 hrs by Western blot analysis. The assay is classed as functional. The conditions noted are these: EOL1, 48 h. In outline: as §1
Assay [20] can be described thus: Cell cycle arrest in human EOL-1 cells assessed as accumulation at G0/G1 phase at 4 uM after 12 hrs by flow cytometry (reference value: 54 %). The assay is classed as functional, cell-based. The conditions noted are these: EOL1.
Assay [21] concerns EOL1. The assay can be described thus: Reduction in Flt3 protein level in human EOL-1 cells at 4 uM after 24 hrs by Western blot analysis. It is filed as functional. The note with it: EOL1, 24 h. In outline: as §1
In assay [22] the test system is EOL1. The assay can be described thus: Reduction in Flt3 protein level in human EOL-1 cells at 3 uM after 12 hrs by Western blot analysis. The assay is classed as functional. The note with it: EOL1, 12 h. In outline: as §1
A short description of assay [23]: Cell cycle arrest in human EOL-1 cells assessed as accumulation at G0/G1 phase after 12 hrs by flow cytometry relative to control. The note with it: EOL1.
Assay [24] in a line: Cell cycle arrest in human EOL-1 cells assessed as accumulation at G0/G1 phase at 4 uM after 24 hrs by flow cytometry (reference value: 54 %). It is filed as functional, cell-based. The conditions noted are these: EOL1.
The test system of assay [25] is EOL1. The assay can be described thus: Reduction in STAT5A protein level in human EOL-1 cells after 12 hrs by Western blot analysis. It is filed as functional, cell-based. In outline:
as §1

As a reminder, the inhibition is the percentage by which the read-out fell short of the control. As usually defined, the IC50 is the point on the concentration scale where inhibition reaches its midpoint. Read a low IC50 as higher potency. For `O=C(/C=C/c1ccc(O)cc1)CC(=O)/C=C/c1ccc(O)cc1` [BISDEMETHOXYCURCUMIN], the inhibition at 15 µM is 26% in [1] and 3% in assay [3]. The compound also returned a half-maximal inhibitory concentration (IC50) in assay [2] of 22.3 µM.

In assay [2], `COc1cc(/C=C/C(O)=C/C(=O)/C=C/c2ccc(O)cc2)ccc1O` [DEMETHOXYCURCUMIN] returned an IC50 of 15.6 µM. For the same compound, the inhibition at 10 µM in assay [4] turned out to be 4%; in assay [5], 32%; in [6], 46%.

As for `COc1cc(/C=C/C(=O)CC(=O)/C=C/c2ccc(O)c(OC)c2)ccc1O` [CURCUMIN], the inhibition at 4 µM in [7] turned out to be 44%; in [17], 37%; in assay [19], 12%; in assay [21] it was 33%. For the same compound, the Activity in assay [8] came out at 66%; in assay [11] it was 25%; in [14] it was 54%; in [15] it was 17%; in assay [16], 58%; in [18] it was 75%. In addition, the results for the Activity in assay [20], in assay [23] and in [24] were 71%, “Dose-dependent effect” and 58%, respectively. The figures for the inhibition at 5 µM in assay [9] and in assay [12] were 70% and 82%, respectively. In assay [2], this compound gave an IC50 of 6.7 µM. The inhibition result in assay [10] and in assay [25] was “Dose-dependent effect” in each case. In addition, the inhibition at 3 µM in [13] stood at 13%; in [22], 17%.
